Experimental data from different studies.
RIOK1: Serine/threonine-protein kinase RIO1 (RIOK1, Homo sapiens, UniProt Q9BRS2)
SLC22A11: Solute carrier family 22 member 11 (SLC22A11, Homo sapiens, UniProt Q9NSA0)
CD209: CD209 antigen (CD209, Homo sapiens, UniProt Q9NNX6)
OPRD1: Delta-type opioid receptor (OPRD1, Homo sapiens, UniProt P41143)

With `C[C@]1(O)CCCN(c2nc(Nc3ccc(S(=O)(=O)N[C@H]4CC[C@H](CN5CCN(c6ccc(C7CCC(=O)NC7=O)cc6F)CC5)CC4)cc3F)ncc2C(F)(F)F)C1` (stereo partly drawn) the remaining binding was 100% (RIOK1; binding, competition with immobilised ligand; 1 µM).
For `CC(C)n1c(/C=C/C(O)CC(O)CC(=O)O)c(-c2ccc(F)cc2)c2ccccc21` (stereo not drawn), the inhibition was 82% (SLC22A11; transporter uptake, inhibitor; 25 µM).
The kinact/KI of `O=C(ON1C(=O)CCC1=O)c1cc(C(F)(F)F)cc(C(F)(F)F)c1` is reported as 91.7 M⁻¹ s⁻¹ (CD209; cell-free assay, inhibitor; pH 7.4).
The inhibition of `Cc1cc(F)cc2c(CCC(=O)N[C@@H]3C(=O)NC[C@H]3O)c(-c3ccc(F)cc3)[nH]c12` is reported as 1% (OPRD1; cell-free assay; 10 µM).
With `CCCCC(=O)Nc1ccc(-c2ccc3ncn(CCC)c(=O)c3c2)cn1` the remaining binding was 100% (RIOK1; binding, competition with immobilised ligand; 0.5 µM).
The inhibition of `NC/C(=C\F)COc1cccc(Cn2c(=S)[nH]c(=O)c3[nH]cnc32)c1` is reported as 3.14% (Diamine oxidase [copper-containing] (AOC1, Homo sapiens, UniProt P19801); enzyme activity, inhibitor; 200 pM).
For `O=C(N/N=C/c1ccc([N+](=O)[O-])o1)c1cc([N+](=O)[O-])cc([N+](=O)[O-])c1O`, the inhibition was 78.3% (SLC22A11; transporter uptake, inhibitor; 25 µM).
With `COc1c(Nc2cc(C(F)(F)F)cc(C(F)(F)F)c2)c(=O)c1=O` the kinact/KI was 0.916 M⁻¹ s⁻¹ (CD209; cell-free assay, inhibitor; pH 7.4).
With `Cc1cc(O)c(-c2ccc([C@@H](C)CN(C)C)cc2)c2c1[nH]c(=O)c1sccc12` the inhibition was 0.327% (Receptor-interacting serine/threonine-protein kinase 4 (RIPK4, Homo sapiens, UniProt P57078); enzyme activity, inhibitor; 0.1 µM).
`CC(C)=CCCC1(C)C=Cc2c(O)c3c(c(CC=C(C)C)c2O1)OC12C(=CCCC1C(C)(C)O[C@@]2(C/C=C(\C)C(=O)O)C(=O)O)C3=O` (stereo partly drawn) gave an inhibition of 87.8% (SLC22A11; transporter uptake, inhibitor; 25 µM).
`CCN1/C(=C/C(C)=O)Sc2ccc(F)cc21` has an inhibition of 0.37% (OPRD1; ligand displacement, radioligand; 10 µM).
For `CCCCNc1ccc(C(=O)OCCN(C)C)cc1`, the inhibition was 80.3% (SLC22A11; transporter uptake, inhibitor; 25 µM).
The remaining binding of `Cc1cc(S(=O)(=O)N[C@H]2CC[C@H](CN3CCN(c4ccc(C5CCC(=O)NC5=O)cc4F)CC3)CC2)ccc1Nc1ncc(C(F)(F)F)c(N2CCC[C@](C)(O)C2)n1` (stereo partly drawn) is reported as 55% (STE20-like serine/threonine-protein kinase (SLK, Homo sapiens, UniProt Q9H2G2); binding, competition with immobilised ligand; 1 µM).
With `COc1ccc2oc(-c3ccc4nc(N)oc4c3)c/c(=N\c3ccccc3NC(=O)CCN)c2c1` the remaining binding was 103% (Misshapen-like kinase 1 (MINK1, Homo sapiens, UniProt Q8N4C8); binding; 1 µM).
`CCCc1nc2c(C)cc(-c3nc4ccccc4n3C)cc2n1Cc1ccc(-c2ccccc2C(=O)O)cc1` has an inhibition of 90.2% (SLC22A11; transporter uptake, inhibitor; 25 µM).
`C#Cc1cc(-c2cc(Nc3nc(N[C@@H](C)c4ccc(F)cn4)ncc3Cl)n[nH]2)ccc1C=O` gave an inhibition of 97.4% (Serine/threonine-protein kinase SIK2 (SIK2, Homo sapiens, UniProt Q9H0K1); enzyme activity, inhibitor; 0.2 µM).
With `C[C@]1(O)CCCN(c2nc(Nc3ccc(S(=O)(=O)N[C@H]4CC[C@H](CN5CCN(c6ccc(C7CCC(=O)NC7=O)cc6F)CC5)CC4)cc3Cl)ncc2C(F)(F)F)C1` (stereo partly drawn) the remaining binding was 88% (RIOK1; binding, competition with immobilised ligand; 1 µM).
With `C1=C/COCc2cc(ccc2OCCN2CCCC2)Nc2nccc(n2)-c2cccc(c2)COC/1` the remaining signal was 90% (Tyrosine-protein kinase ITK/TSK (ITK, Homo sapiens, UniProt Q08881); cell-free assay; 0.1 µM).
